Assay outcomes: PubChem, several laboratories
NCF1 inh = inhibitors of human p47phox binding; inhibition, % at 24.7 µM; p47phox/p22phox peptide binding, fluorescence polarization, 2 h; actives 0.53% (n = 220,000); P14598;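 active = inhibition above about 30%, limit read from the data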;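 also: 0% = p47phox with labelled peptide and 100% = labelled peptide alone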
Target sequence (P14598 whole entry, looked up): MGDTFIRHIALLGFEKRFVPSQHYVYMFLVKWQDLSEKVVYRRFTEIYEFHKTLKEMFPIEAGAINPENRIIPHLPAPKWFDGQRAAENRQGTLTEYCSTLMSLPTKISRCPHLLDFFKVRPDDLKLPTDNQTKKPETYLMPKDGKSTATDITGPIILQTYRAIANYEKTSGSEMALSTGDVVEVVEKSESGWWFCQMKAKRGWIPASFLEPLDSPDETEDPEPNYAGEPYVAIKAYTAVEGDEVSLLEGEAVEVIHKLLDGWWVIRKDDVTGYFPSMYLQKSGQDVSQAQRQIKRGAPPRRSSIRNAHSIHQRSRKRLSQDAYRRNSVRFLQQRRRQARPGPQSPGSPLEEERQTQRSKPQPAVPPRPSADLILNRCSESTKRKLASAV
TNAP inh hiacc = blocks human TNAP under high phosphate acceptor concentration. P05186. purified TNAP, CDP-star luminescence, 1 M DEA. inhibition, % at 20 µM. actives 0.03% (n = 200,000). AID 1135;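 active = over 50% inhibition of tissue-nonspecific alkaline phosphatase at 20 µM in the single-dose screen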;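 also: plate controls were DMSO wells for no effect and EDTA-quenched wells as full inhibition for full effect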
Insulin prom up = MIN6 insulin promoter up-regulation. MIN6 insulin promoter-GFP reporter, high-content imaging; hits give high values. z-score at 5 µM. actives 0.3% (n = 190,000). AID 1625;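 active = z-score above 3 at 5 µM with at least 500 cells counted in the well; inconclusive = wells under 500 cells, flagged as cytotoxic or low count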
TNAP inh noacc = TNAP (human) inhibition, acceptor-free conditions; P05186; purified TNAP, CDP-star luminescence, 30 min; inhibition, % at 20 µM; actives 0.26% (n = 200,000);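 active = tissue-nonspecific alkaline phosphatase inhibition above about 50% at 20 µM in the single-dose screen, limit read from the data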;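 also: 0% = DMSO negative control and 100% = EDTA positive control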
TNAP act hiacc = TNAP (human) activation, high acceptor. activation factor at 20 µM. 200,000 tested, under 10 active. purified TNAP, CDP-star luminescence, 1 M DEA, 30 min; hits give high values; 0 = EDTA background, 1 = DMSO-only activity. P05186. AID 1136;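 active = activation factor at least 2 at 20 µM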
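Measured by: Luminescent substrate turnover signal | Test system: Human TNAP | Input: TNAP 1/800 final | Dosing: 20 µM single point | Schedule: 30 min, room temperature | Controls: EDTA wells as negative control, DMSO wells as positive control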
Autophagy HCS = alters autophagy in cells | MEF GFP-LC3 puncta imaging; test concentration mostly 10 µM | calls only at 10 µM (by protocol) | actives 0.98% (n = 190,000) | AID 463193;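 active = percentage of spot-positive cells more than 3 SD above its plate mean, without a fluorescence outlier flag or 80% toxicity; inconclusive = no clear call, values can overlap the other calls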;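 also: spot-positive cell cutoff set from DMSO-treated cells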
The depositor's hits bear a star; i = inactive; ? = inconclusive; . = no result given; + = active, no number. A selection: hits, their analogues and other compounds. The true share with any hit is near 1.8%.

SMILES	NCF1 inh	TNAP inh hiacc	Insulin prom up	TNAP inh noacc	TNAP act hiacc	Autophagy HCS
COc1ccc(NC(=S)NC(NC(=O)c2ccc(Cl)cc2Cl)C(Cl)(Cl)Cl)c([N+](=O)[O-])c1 (stereo unspecified)	-4.4	-11.3	-1.11	4.4	1.1	+
COc1ccc(C2c3[nH]c4ccccc4c3CCN2Cc2cccn2-c2ncccn2)cc1C (stereo unspecified)	-52.5	-7.9	.	-8.3	1.1	+
CCN(CC)CCCNC(=O)CSc1nc(-c2ccc(F)cc2)cc(C(F)(F)F)n1	0.0	1.1	1.01	-0.9	1	i
Cc1ccc(-n2nc(C)c3c(C)c(CCC(=O)NCc4ccccc4)c(C)nc32)cc1	130.4*	-5.1	-1.45	-12.4	1.1	i
O=C(COC(=O)c1ccc(Cl)nc1)Nc1ccccc1OC(F)F	-3.2	-0.8	-0.08	-9.3	1	i
COc1cc(C2C(C#N)=C(N)Oc3cc(O)ccc32)cc(OC)c1OC (stereo unspecified)	-1.7	-1.1	.	-8.2	1	+
Cc1nc2ccccn2c1C(=O)N=Nc1c(O)n(CCC(C)C)c2ccccc12	16.4	4.9	-3.23	-0.6	1	i
O=C(CCCn1c(=S)[nH]c2ccsc2c1=O)Nc1ccc2c(c1)OCCO2	-12.7	-3.1	-0.06	-2.7	1	i
COCCCN=C1NN=C(c2cc(C)n(-c3ccccc3)c2C)CS1	-30.3	2.7	-0.59	-4.5	1	i
CC(C)c1nc2sc3c(NCc4ccco4)ncnc3c2c2c1COC(C)(C)C2	-30.7	-4.7	-2.65	-11.7	1	i
CCOC(=O)c1c(NC(=O)c2cc(C(C)C)on2)sc(C(C)=O)c1C	-3.2	-2.4	.	-4.7	1	i
Nn1cc(-c2ccccc2)nc1SCC(=O)Nc1ccc(S(N)(=O)=O)cc1	-1.4	.	-0.46	.	.	.
CCOc1ccc(C)cc1-n1nc2ccccc2n1	-4.2	-1.4	-0.65	10.5	1	i
Cc1cccc(N2C(=O)C3C4C=CC(C5CC45)C3C2=O)n1 (stereo unspecified)	-3.7	.	-0.13	.	.	.
COc1ccc(Cn2c(=O)[nH]c3cc(C(=O)NC4CCCC4)ccc3c2=O)cc1	1.6	-1.2	.	-8.0	1	+
COCCNC(=O)c1ccccc1NC(=O)CCSc1ccccc1	-0.8	3.1	-0.14	1.6	1	i
CCCCCCc1cc2cc(C(=O)Nc3ccccc3OC)c(=O)oc2cc1O	4.2	6.4	-0.3	18.8	0.9	i
CN(CC(O)Cn1cnc2c1c(=O)n(C)c(=O)n2C)c1ccccc1 (stereo unspecified)	-5.4	-3.9	0.08	-5.3	1	+
CCCCNc1cc(C)nc(NCc2ccccc2)n1	-19.1	-3.2	?	-10.6	1	+
CCCCCCc1cc2cc(S(=O)(=O)c3ccc(F)cc3)c(=O)oc2cc1O	-14.3	-9.6	0.62	-15.1	1.1	i
CCCCN1C(=O)Cc2c1nc(N)c1c(N)nc(N(CCC)CCC)c(C#N)c21	16.6	-6.9	-1.36	-21.5	1.1	+
CC1=CC(C)(C)N(S(=O)(=O)c2ccc(C)cc2)c2ccc(C)cc21	-8.8	-2.3	-2.9	-11.9	1	+
CC1=C(C#N)c2nc(N)c(C#N)c(C)c2/C1=C\c1ccc(C)cc1	-8.4	-0.3	0.74	9.7	1	+
CC1CC(C)CN(CCOc2ccc(Br)cc2)C1 (stereo unspecified)	-8.7	-0.5	0.73	-11.2	1	i
CSc1ncccc1C(=O)OCC(=O)C(C)(C)C	-2.5	-5.2	0.32	-4.8	1.1	i
SMILES	NCF1 inh	TNAP inh hiacc	Insulin prom up	TNAP inh noacc	TNAP act hiacc	Autophagy HCS
CC1CCCCN1S(=O)(=O)c1ccc(C(=O)Nc2sccc2C(N)=O)cc1 (stereo unspecified)	-30.1	-4.3	2.1	6.0	1	+
COc1ccc(C(=O)c2sc3nc(-c4ccccc4)ccc3c2N)cc1	-21.3	0.3	?	-1.3	1	+
Cc1ccc(NC(=O)O/N=C/c2c(C)nn(C(C)(C)C)c2C)cc1Cl	131.9*	.	0.73	.	.	.
N#Cc1c(NC(=O)CSc2nc3c(c(C(F)(F)F)n2)CCc2ccccc2-3)sc2c1CCCC2	-28.8	-0.1	-0.47	-12.8	1	i
COc1ccc(/C(O)=C/c2nc3ccccc3n(-c3ccccc3)c2=O)cc1	-152.4	0.9	.	5.5	1	+
Cc1oc2c(cc(NS(=O)(=O)c3cccs3)c3ccccc32)c1C(=O)OC(C)C	-53.9	1.0	.	-5.0	1	i
